The source of these data is ChEMBL document CHEMBL1132203, “Synthesis and biological properties of novel pyridinioalkanoyl thiolesters (PATE) as anti-HIV-1 agents that target the viral nucleocapsid protein zinc fingers” (J Med Chem, 1999).

Assay [1] concerns Human immunodeficiency virus 1. The assay is described as follows: Antiviral activity against HIV-1 infected CEM-SS cells was determined in XTT cytoprotection assay. The format is functional, organism-based. The following applies: Human immunodeficiency virus 1, CEM-SS. A digest of the protocol:
(§1)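 CEM-SS cells infected with HIV-1 RF at MOI 0.01, scored by XTT dye-reduction cytoprotection. EC50 is the concentration giving 50% protection of infected cells. IC50 is the concentration causing 50% cytotoxicity (growth inhibition). High test concentration 316 μM.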
Background: Tetrazolium assays rely on reduction of a dye to a coloured formazan, in cell work by metabolically active cells.

For assay [2], the system named is Human immunodeficiency virus 1. Kind of assay: Nucleocapsid p7 protein (NCp7) zinc finger domain reactivity was measured by Trp37 fluorescence assay expressed as the average decrease in relative fluorescence units over 30 min. The assay is classed as functional. The method, boiled down: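 Recombinant HIV-1 NCp7 (pET3A construct expressed in E. coli BL21); intrinsic fluorescence of Trp37 in the C-terminal zinc finger monitored over 30 min after compound addition. Value is the mean fall in relative fluorescence units per minute across 30 min, taken as a readout of Zn ejection. Dithiane or DIBA-1 served as reference. Where glutathione pretreatment was used, 2 mM compound was held 2 h at 37 °C with 2–8 M excess reduced glutathione, then diluted 40-fold to 50 μM final compound.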

The test system of assay [3] is Human immunodeficiency virus 1. Kind of assay: Effective antiviral concentration against HIV-1 infected CEM-SS cells. The assay is classed as functional, organism-based. The following applies: Human immunodeficiency virus 1, CEM-SS. A digest of the protocol: as §1
Assay [4] has as its target Human immunodeficiency virus type 1 reverse transcriptase (Human immunodeficiency virus 1, UniProt Q72547). The assay is described as follows: 50% Inhibitory activity against reverse transcriptase; No inhibition at a highest dose of 100 uM. A digest of the protocol: (§2)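 Top test level 100 μM; IC50 is the concentration inhibiting 50% of the indicated activity, with reference inhibitors run as positive controls. Integrase uses recombinant HIV-1 integrase, scored on 3'-processing and strand transfer. Protease uses recombinant HIV-1 protease cleaving the peptide Ala-Ser-Glu-Asn-Try-Pro-Ile-Val-amide, read by HPLC. Reverse transcriptase uses recombinant HIV-1 RT on rAdT and rCdG template/primers.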

A short description of assay [5]: 50% Inhibitory activity against attachment; No inhibition at a highest dose of 100 uM.
Assay [6] has as its target Human immunodeficiency virus type 1 integrase (Human immunodeficiency virus 1, UniProt Q7ZJM1). The assay is described as follows: 50% Inhibitory activity against Integrase; No inhibition at a highest dose of 100 uM. The method, boiled down: as §2
For assay [7], the target named is Human immunodeficiency virus type 1 protease (Human immunodeficiency virus 1, UniProt Q72874). The assay is described as follows: 50% Inhibitory activity against protease; No inhibition at a highest dose of 100 uM. The method, boiled down: as §2
A short description of assay [8]: 50% Inhibitory activity against fusion; No inhibition at a highest dose of 100 uM.

Human immunodeficiency virus type 1 integrase, sequence (Q7ZJM1 whole entry): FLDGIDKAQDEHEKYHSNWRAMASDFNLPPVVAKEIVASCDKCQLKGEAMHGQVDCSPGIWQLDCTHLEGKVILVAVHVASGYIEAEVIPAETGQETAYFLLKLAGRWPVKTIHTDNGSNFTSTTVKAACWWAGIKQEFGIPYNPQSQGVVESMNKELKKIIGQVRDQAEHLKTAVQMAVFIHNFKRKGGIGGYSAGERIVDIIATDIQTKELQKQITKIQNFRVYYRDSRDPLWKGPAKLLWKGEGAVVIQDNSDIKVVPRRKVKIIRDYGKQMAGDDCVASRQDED

Turning to `NS(=O)(=O)c1ccc(NC(=O)CNC(=O)c2ccccc2SSc2ccccc2C(=O)NCC(=O)Nc2ccc(S(N)(=O)=O)cc2)cc1`, the half-maximal inhibitory concentration (IC50) in assay [1] came to 17.6 µM. This compound also registered an Activity in assay [2] of 7.9 RFU min-1. Also, the EC50 in assay [3] is 1.6 µM.
Consider `O=C(CCCC[n+]1ccccc1)Sc1ccccc1C(=O)Nc1ccc(S(=O)(=O)c2ccc(NS(=O)(=O)Cc3ccccc3[N+](=O)[O-])cc2)cc1.[Br-]`, for which the half-maximal inhibitory concentration (IC50) in assay [1] was over 316 µM. This compound gave an Activity in assay [2] of 0.86 RFU min-1. In assay [3], this compound had a concentration for a half-maximal effect (EC50) of 2.9 µM.
In the case of `NS(=O)(=O)c1ccc(Cn2sc3ccccc3c2=O)cc1`, the half-inhibitory concentration (IC50) in assay [1] amounted to 53.7 µM. Further, the Activity in assay [2] is on record as 2.7 RFU min-1. In assay [3], this compound had a 50% effective concentration (EC50) of 13.8 µM.
For `CC(=O)NS(=O)(=O)c1ccc(NC(=O)c2ccccc2SC(=O)CCCCC[n+]2ccccc2)cc1.[Br-]`, in that order: 69.7 µM, 1.9 RFU min-1 and 10.5 µM.
Turning to `O=C(CCCC[n+]1ccccc1)Sc1ccccc1C(=O)Nc1ccc(S(=O)(=O)c2ccc([N+](=O)[O-])cc2)cc1.[Br-]`, the half-maximal inhibitory concentration (IC50) entry was “No inhibition” in assay [4], over 316 µM in assay [1], “No inhibition” in assay [5] and “No inhibition” in assay [6]. In assay [2], the Zinc finger reactivity amounted to 4.1 RFU min-1. In addition, the midpoint of the response in assay [3], the EC50, lay at 5.5 µM.
As to `CC(=O)NS(=O)(=O)c1ccc(NC(=O)c2ccccc2SC(=O)CCCCBr)cc1`, the 50% inhibitory concentration (IC50) entry in assay [4] was “No inhibition”; in assay [1] it was 184 µM; in assay [5], “No inhibition”; in assay [7] it was “No inhibition”; in assay [8], “No inhibition”; in assay [6] it was “No inhibition”. The Zinc finger reactivity in assay [2] was 1.8 RFU min-1. Moreover, it took 3.8 µM to reach a half-maximal effect in assay [3] (EC50).
Turning to `CC(=O)NS(=O)(=O)c1ccc(NC(=O)c2ccccc2SC(=O)CCCC[n+]2ccccc2)cc1.[Br-]`, the IC50 result in assay [4] is “No inhibition”; in assay [1], over 316 µM; in assay [5] it was “No inhibition”; in assay [7], “No inhibition”; in assay [6], “No inhibition”. Besides, the Zinc finger reactivity in assay [2] stood at 3.6 RFU min-1. Besides, the response in assay [3] was half-maximal at 6.2 µM (EC50).
Consider `CC(=O)Nc1ccc(S(=O)(=O)Nc2ccc(S(=O)(=O)c3ccc(-n4sc5ccccc5c4=O)cc3)cc2)cc1`, for which half-maximal inhibition in assay [1] (IC50) was put at 188 µM. In addition, in assay [2], the Activity stood at 7.9 RFU min-1. For the same compound, in assay [3], the response was half-maximal at 9.6 µM (EC50).
`CC(=O)NS(=O)(=O)c1ccc(NC(=O)c2ccccc2SC(=O)CCC[n+]2ccccc2)cc1.[Br-]` showed an IC50 in assay [1] of 175 µM. In assay [2], this compound returned an Activity of 2.2 RFU min-1. The compound also returned an EC50 in assay [3] of 10.1 µM.
`CC(=O)Nc1ccc(S(=O)(=O)c2ccc(NC(=O)c3ccccc3SSc3ccccc3C(=O)Nc3ccc(S(=O)(=O)c4ccc(NC(C)=O)cc4)cc3)cc2)cc1`: inhibition in assay [1] was half-maximal at 160 µM (IC50). Also, the Activity in assay [2] is 5.9 RFU min-1. Moreover, the EC50 in assay [3] is 1.5 µM.
For `COc1ccc(C(=O)Sc2ccccc2C(=O)Nc2ccc(S(=O)(=O)NC(C)=O)cc2)cc1` the same measures were 43.7 µM, 3.5 RFU min-1 and 2.8 µM.
For `CC(=O)Nc1cccc(S(=O)(=O)c2cccc(NC(=O)c3ccccc3SC(=O)CCCC[n+]3ccccc3)c2)c1.[Br-]`, in that order: 205 µM, 1.1 RFU min-1 and 4.9 µM.
With `NS(=O)(=O)c1ccc(CCn2sc3ccccc3c2=O)cc1`, the IC50 in assay [1] turned out to be 45.5 µM. This compound also displayed an Activity in assay [2] of 2.7 RFU min-1. In assay [3], this compound returned an EC50 of 2 µM.
On to `O=C(Nc1ccc(S(=O)(=O)c2ccc(NC(=O)c3ccccc3SSc3ccccc3C(=O)Nc3ccc(S(=O)(=O)c4ccc(NC(=O)c5ccc([N+](=O)[O-])cc5)cc4)cc3)cc2)cc1)c1ccc([N+](=O)[O-])cc1`, for which the IC50 in assay [1] is over 316 µM. In assay [2], this compound showed an Activity of 2.9 RFU min-1. In addition, in assay [3], the response was half-maximal at 78 µM (EC50).
Turning to `COc1ccc(C(=O)Nc2ccc(S(=O)(=O)c3ccc(NC(=O)c4ccccc4SSc4ccccc4C(=O)Nc4ccc(S(=O)(=O)c5ccc(NC(=O)c6ccc(OC)cc6)cc5)cc4)cc3)cc2)cc1`, inhibition in assay [1] was half-maximal at 79.6 µM (IC50). The compound also gave an Activity in assay [2] of 6.9 RFU min-1. The same compound had a 50% effective concentration (EC50) in assay [3] of 3.8 µM.
For `CC(=O)Nc1ccc(S(=O)(=O)Nc2ccc(S(=O)(=O)c3ccc(NC(=O)c4ccccc4SSc4ccccc4C(=O)Nc4ccc(S(=O)(=O)c5ccc(NS(=O)(=O)c6ccc(NC(C)=O)cc6)cc5)cc4)cc3)cc2)cc1` the same measures were 12.7 µM, 5.9 RFU min-1 and 1 µM.
Consider `Nc1ccc(S(=O)(=O)c2ccc(NC(=O)c3ccccc3SSc3ccccc3C(=O)Nc3ccc(S(=O)(=O)c4ccc(N)cc4)cc3)cc2)cc1`, for which, in assay [1], the IC50 was over 316 µM. For the same compound, the Activity in assay [2] was determined as 3.3 RFU min-1. Moreover, the midpoint of the response in assay [3], the EC50, lay at 4.3 µM.
`O=C(Nc1ccc(S(=O)(=O)c2ccc([N+](=O)[O-])cc2)cc1)c1ccccc1SSc1ccccc1C(=O)Nc1ccc(S(=O)(=O)c2ccc([N+](=O)[O-])cc2)cc1`: the 50% inhibitory concentration (IC50) in assay [1] was over 316 µM. In assay [2], this compound returned an Activity of 2.9 RFU min-1. Also, the EC50 in assay [3] worked out at 12.2 µM.
For `CC(=O)NS(=O)(=O)c1ccc(NC(=O)c2ccccc2SC(=O)CCCC[n+]2cccc(Cl)c2)cc1.[Br-]`, in that order: 264 µM, 0.2 RFU min-1 and 54 µM.
Take `CC(=O)Nc1ccc(S(=O)(=O)c2ccc(NC(=O)c3ccccc3SC(=O)CCCC[n+]3ccccc3)cc2)cc1.[Br-]`: the concentration for half-maximal inhibition (IC50) in assay [1] was 288 µM. Moreover, the Activity in assay [2] is recorded as 1.7 RFU min-1. Further, in assay [3], the EC50 was found to be 4.6 µM.
For the compound `CC(=O)NS(=O)(=O)c1ccc(NC(=O)c2ccccc2SC(=O)CCCl)cc1`, the half-inhibitory concentration (IC50) in assay [1] turned out to be 62 µM. The compound also yielded an Activity in assay [2] of 9.2 RFU min-1. The compound also gave an EC50 in assay [3] of 4.2 µM.
As for `NS(=O)(=O)c1ccc(CCNC(=O)c2ccccc2SSc2ccccc2C(=O)NCCc2ccc(S(N)(=O)=O)cc2)cc1`, half-maximal inhibition in assay [1] (IC50) was put at 52.8 µM. Besides, the Activity in assay [2] is 2.7 RFU min-1. The same compound had a 50% effective concentration (EC50) in assay [3] of 0.41 µM.
For `O=C(CCCCBr)Sc1ccccc1C(=O)Nc1ccc(S(=O)(=O)c2ccc([N+](=O)[O-])cc2)cc1` the same measures were 21.7 µM, 1 RFU min-1 and 1.6 µM.
The compound `Nc1cccc(S(=O)(=O)c2cccc(NC(=O)c3ccccc3SSc3ccccc3C(=O)Nc3cccc(S(=O)(=O)c4cccc(N)c4)c3)c2)c1` gave an IC50 in assay [1] of 81.5 µM. This compound also gave an Activity in assay [2] of 0.92 RFU min-1. Further, in assay [3], a half-maximal effect (EC50) was put at 1 µM.
In assay [1], `CC(=O)Nc1cccc(S(=O)(=O)c2cccc(NC(=O)c3ccccc3SSc3ccccc3C(=O)Nc3cccc(S(=O)(=O)c4cccc(NC(C)=O)c4)c3)c2)c1` yielded an IC50 of 59.1 µM. Moreover, in assay [2], the Activity turned out to be 2 RFU min-1. This compound also gave a half-maximal effective concentration (EC50) in assay [3] of 0.62 µM.
For `CC(=O)NS(=O)(=O)c1ccc(NC(=O)c2ccccc2SC(=O)c2ccccc2)cc1`, inhibition in assay [1] was half-maximal at 45.7 µM (IC50). This compound also displayed an Activity in assay [2] of 2.2 RFU min-1. Moreover, the EC50 in assay [3] was determined as 2.6 µM.
`CC(=O)NS(=O)(=O)c1ccc(NC(=O)c2cccc(NC(=O)CCCl)c2)cc1` registered a half-maximal inhibitory concentration (IC50) in assay [1] of 103 µM. Moreover, the Activity in assay [2] is reported as 3.9 RFU min-1. In addition, in assay [3], a half-maximal response (EC50) required 38 µM.
The compound `CC(=O)NS(=O)(=O)c1ccc(NC(=O)c2ccccc2SC(C)=O)cc1` gave an IC50 in assay [1] of 56.7 µM. The Activity in assay [2] amounted to 4.2 RFU min-1. The same compound returned an EC50 in assay [3] of 2.8 µM.

The IC50 is the concentration at which inhibition is half-maximal. In general, EC50 refers to the concentration giving half of the maximal effect.
